The values that follow come from ChEMBL document CHEMBL3286095, “Synthesis and antiparasitic activity of new bis-arylimidamides: DB766 analogs modified in the terminal groups” (Eur J Med Chem, 2014).

Data set [1] deals with Trypanosoma brucei rhodesiense. As to the kind of experiment: Antiparasitic activity against Trypanosoma brucei rhodesiense STIB900 trypomastigotes after 3 days by Alamar blue assay. The note with it: STIB900, 72 h. The format is functional, organism-based. Summed up:
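Axenic trypomastigote bloodstream forms, strain STIB900, exposed to serial drug dilutions for 3 days at 37°C. Viability read by Alamar blue.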

Data set [2] is described as follows: Selectivity index, ratio of IC50 for rat L6 cells to IC50 for chloroquine-resistant Plasmodium falciparum K1. To be noted: read-out: Ratio IC50. The data set is classed as toxicity, cell-based. Put shortly: (§1)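 SI is the IC50 in cultured L6 rat myoblasts (3-day drug exposure, Alamar blue viability) divided by the parasite IC50. Parasite assays used serial dilutions at 37°C. T. cruzi: intracellular, 4 days, β-galactosidase read-out with CPRG. T. b. rhodesiense: axenic, 3 days, Alamar blue. P. falciparum: 3 days, hypoxanthine incorporation. L. amazonensis: intracellular.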

The nature of data set [3]: Selectivity index, ratio of IC50 for rat L6 cells to IC50 for Trypanosoma brucei rhodesiense STIB900 trypomastigotes. The format is toxicity, cell-based. The note with it: read-out: Ratio IC50. Summed up: as §1
A short description of data set [4]: Selectivity index, ratio of IC50 for rat L6 cells to IC50 for Leishmania amazonensis. The note with it: read-out: Ratio IC50. The data set is classed as toxicity, cell-based. Summed up: as §1
Data set [5] is described as follows: Selectivity index, ratio of IC50 for rat L6 cells to IC50 for Trypanosoma cruzi Tulahen LacZ/C4 amastigotes. The data set is classed as toxicity, cell-based. The note with it: read-out: Ratio IC50. Put shortly:
as §1

The test system of data set [6] is Plasmodium falciparum. Nature of the data set: Antiparasitic activity against chloroquine-resistant Plasmodium falciparum K1 after 3 days by [3H]-hypoxanthine incorporation assay. The data set is classed as functional, organism-based. Summed up: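 Erythrocytic-stage parasites exposed to serial drug dilutions at 37°C for 3 days; viability read by tritium-labelled hypoxanthine incorporation.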

Data set [7] deals with Trypanosoma cruzi. As to the kind of experiment: Antiparasitic activity against Trypanosoma cruzi Tulahen LacZ/C4 amastigotes after 4 days by beta-galactosidase reporter gene assay. The format is functional, organism-based. To be noted: Tulahen LacZ/C4, 96 h. Summed up: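 Intracellular amastigotes of strain Tulahen LacZ/C4 given serial drug dilutions for 4 days at 37°C. The endpoint is the β-galactosidase reporter, read as a colour change after adding CPRG substrate.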
For orientation: In a reporter assay the amount or activity of a reporter protein is the signal.

In data set [8] the test system is L6. As to the kind of experiment: Cytotoxicity against rat L6 cells after 3 days by Alamar blue assay. The format is cell-based. The note with it: L6, 72 h. Put shortly: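 L6 rat myoblast cells cultured with compound for 3 days. Viability measured by Alamar blue.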
(In general: The colour change of resazurin is a common sign of viable cells or microbes.)

Data set [9] relates to Leishmania amazonensis. As to the kind of experiment: Antiparasitic activity against Leishmania amazonensis infected in CD-1 mouse macrophages after 72 hrs by spectrophotometric analysis. The data set is classed as functional, organism-based.
The test system of data set [10] is Trypanosoma cruzi. As to the kind of experiment: Ratio of benznidazole IC50 to compound IC50 for Trypanosoma cruzi Tulahen LacZ/C4 amastigotes. The data set is classed as functional.
Data set [11] deals with Plasmodium falciparum. As to the kind of experiment: Ratio of pentamidine IC50 to compound IC50 for chloroquine-resistant Plasmodium falciparum K1. The data set is classed as functional.

For orientation: IC50 means the concentration needed to halve the response being measured. A lower IC50 goes with greater potency. For `CC(C)Oc1cc(NC(=N)c2ncc[nH]2)ccc1-c1ccc(-c2ccc(NC(=N)c3ncc[nH]3)cc2OC(C)C)o1`, the IC50 came to 0.06 µM in [1], 0.015 µM in data set [6], 0.6 µM in data set [7] and 1.6 µM in [8]. For the same compound, the selectivity ratio is 107 in [2], 26.7 in [3], 4.32 in [4] and 2.67 in [5].

For `Cc1csc(C(=N)Nc2ccc(-c3ccc(-c4ccc(NC(=N)c5nc(C)cs5)cc4OC(C)C)o3)c(OC(C)C)c2)n1`, the IC50 was 78.6 µM in [1]; greater than 10 µM in data set [9]; 0.999 µM in data set [6]; greater than 122 µM in [7]; greater than 122 µM in [8]. The results for the selectivity ratio in [2], in [3] and in data set [4] were greater than 122, greater than 1.55 and greater than 12.2, respectively.

Regarding `Cc1nc(C(=N)Nc2ccc(-c3ccc(-c4ccc(NC(=N)c5csc(C)n5)cc4OC(C)C)o3)c(OC(C)C)c2)cs1`, the IC50 in [1] worked out at 0.74 µM; in data set [6], 0.087 µM; in data set [7], 2.3 µM; in [8], 4.7 µM. For the same compound, the selectivity ratio in [2] came out at 54; in [3], 6.36; in data set [4], 27.6; in [5] it was 2.04.

Consider `CC(C)Oc1cc(NC(=N)c2cn(C)cn2)ccc1-c1ccc(-c2ccc(NC(=N)c3cn(C)cn3)cc2OC(C)C)o1`, for which the IC50 in [1] worked out at 0.108 µM; in data set [6], 0.054 µM; in data set [7], 18 µM; in data set [8], 8 µM. Also, the selectivity ratio in [2] was determined as 148; in data set [3], 74.1; in [4] it was 1.6; in data set [5], 0.44.

For the compound `CC(=O)N(C)c1nc(C(=N)Nc2ccc(-c3ccc(-c4ccc(NC(=N)c5csc(N(C)C(C)=O)n5)cc4OC(C)C)o3)c(OC(C)C)c2)cs1`, the IC50 in [1] was 0.078 µM; in [6], 0.035 µM; in data set [7] it was 3.1 µM; in [8], 0.8 µM. For the same compound, the selectivity ratio in data set [2] was 22.6; in [3], 10.3; in [4], 0.99; in data set [5], 0.26.

With `CC(C)Oc1cc(NC(=N)c2ccccn2)ccc1-c1ccc(-c2ccc(NC(=N)c3ccccn3)cc2OC(C)C)o1`, the IC50 in [1] turned out to be 0.12 µM; in data set [6], 0.149 µM; in [7], 0.1 µM. The selectivity ratio in [2] worked out at 20.1; in [3], 25; in data set [4] it was 34.5; in [5], 30.

On to `CC(C)Oc1cc(NC(=N)c2cnccn2)ccc1-c1ccc(-c2ccc(NC(=N)c3cnccn3)cc2OC(C)C)o1`, for which the IC50 in data set [1] is 8.08 µM; in data set [6], 0.552 µM; in data set [7], 16 µM; in data set [8], greater than 129 µM. Also, the selectivity ratio in [2] was greater than 234; in data set [3] it was greater than 16; in data set [4], 34.8; in data set [5], greater than 8.1.

In the case of `CC(C)Oc1cc(NC(=N)c2cc(Br)cs2)ccc1-c1ccc(-c2ccc(NC(=N)c3cc(Br)cs3)cc2OC(C)C)o1`, the IC50 in [1] was 43.9 µM; in data set [6], 0.992 µM; in [7], greater than 108 µM; in [8] it was greater than 108 µM. Further, the selectivity ratio was greater than 109 in [2] and greater than 2.46 in [3].

Turning to `CC(C)Oc1cc(NC(=N)c2ccn(C)n2)ccc1-c1ccc(-c2ccc(NC(=N)c3ccn(C)n3)cc2OC(C)C)o1`, the IC50 in data set [1] was 0.436 µM; in data set [6], 0.07 µM; in data set [7] it was 6.1 µM; in data set [8] it was 1.4 µM. The selectivity ratio is 20 in data set [2], 3.21 in [3], 1.89 in data set [4] and 0.23 in data set [5].

Turning to `CC(C)Oc1cc(NC(=N)c2ncccn2)ccc1-c1ccc(-c2ccc(NC(=N)c3ncccn3)cc2OC(C)C)o1.Cl`, the IC50 came to 0.032 µM in data set [1], 0.0085 µM in data set [6], 0.2 µM in [7] and 5.8 µM in data set [8]. Further, the selectivity ratio is 682 in data set [2], 181 in data set [3], 8.29 in data set [4] and 29 in data set [5]. Further, the results for the “Ratio IC50” value in data set [10] and in [11] were 9 and 5, respectively.

On to `CC(=O)Nc1nc(C(=N)Nc2ccc(-c3ccc(-c4ccc(NC(=N)c5csc(NC(C)=O)n5)cc4OC(C)C)o3)c(OC(C)C)c2)cs1.Cl`, for which the IC50 in [1] was 0.012 µM; in [6], 0.009 µM; in data set [7], 1.6 µM; in data set [8], 0.6 µM. For the same compound, the selectivity ratio in data set [2] is 66.7; in data set [3] it was 50; in data set [4] it was 2.73; in data set [5], 0.38. Besides, the “Ratio IC50” value in data set [11] is given as 5.

In the case of `CC(C)Oc1cc(NC(=N)c2cccnn2)ccc1-c1ccc(-c2ccc(NC(=N)c3cccnn3)cc2OC(C)C)o1`, the IC50 in [1] was 1.7 µM; in data set [6], 0.582 µM; in data set [7], 1.5 µM; in data set [8], 1.8 µM. The selectivity ratio in data set [2] came to 3.09; in [3], 1.06; in data set [4], 1.64; in data set [5], 1.2.

Turning to `CNc1nc(C(=N)Nc2ccc(-c3ccc(-c4ccc(NC(=N)c5csc(NC)n5)cc4OC(C)C)o3)c(OC(C)C)c2)cs1`, the IC50 turned out to be 0.092 µM in data set [1], 0.031 µM in data set [6], 2.3 µM in data set [7] and 0.8 µM in data set [8]. The selectivity ratio in [2] came to 25.8; in [3], 8.69; in data set [4], 2.67; in data set [5], 0.35.

With `CC(C)Oc1cc(NC(=N)c2csc(N)n2)ccc1-c1ccc(-c2ccc(NC(=N)c3csc(N)n3)cc2OC(C)C)o1`, the IC50 turned out to be 0.357 µM in data set [1], 0.039 µM in [6], 5.6 µM in data set [7] and 3.7 µM in data set [8]. The selectivity ratio in data set [2] is 94.9; in data set [3], 10.4; in data set [4] it was 2.18; in data set [5] it was 0.66.

With `CC(C)Oc1cc(NC(=N)c2ccc(Br)s2)ccc1-c1ccc(-c2ccc(NC(=N)c3ccc(Br)s3)cc2OC(C)C)o1`, the IC50 in data set [1] is 17 µM; in data set [6], 0.914 µM; in data set [7], greater than 110 µM; in [8] it was greater than 110 µM. In addition, the selectivity ratio was greater than 120 in data set [2] and greater than 6.47 in data set [3].

As to `CC(C)Oc1cc(NC(=N)c2ccc[nH]2)ccc1-c1ccc(-c2ccc(NC(=N)c3ccc[nH]3)cc2OC(C)C)o1`, the IC50 in data set [1] was determined as 0.115 µM; in [6], 0.025 µM; in data set [7] it was 4.1 µM; in [8] it was 1 µM. Also, the selectivity ratio in [2] came to 40; in data set [3], 8.69; in data set [4], 1.11; in data set [5], 0.24.

For `O=C(Cn1ccnc1[N+](=O)[O-])NCc1ccccc1` [BENZNIDAZOLE], the selectivity ratio in data set [5] is greater than 80. In addition, the IC50 in data set [7] was 1.87 µM; in data set [8] it was greater than 150 µM.
